Rows were chosen to be rich in hits. Some 1.8% of all compounds tested hit in one or more screens of this group.
LEDGF integ inh: blocks HIV-1 LEDGF/p75-dependent DNA integration | 370,000 tested, 0.64% active | AID 743269 | TR-FRET IN-LEDGF/p75 DNA integration, Eu/Cy5 | inhibition, % at 3.7 µM;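 active = inhibition above the screen-wide mean plus 3 SD, cut at about 13% in these data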;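 also: signal is the Cy5 over europium emission ratio at 671 and 618 nm; 0% = plate median of compound wells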
UHRF1 MBD2 ctr: human UHRF1 methylated DNA binding inhibitors | Q96T88 | UHRF1 binding to methylated oligo, TR-FRET | inhibition, % at 4.4 µM | 370,000 tested, 0.75% active | AID 687016; in the data active = inhibition above about 21%;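 also: UHRF1 SRA domain binding a hemimethylated CpG hairpin DNA probe; 0% = median of test compound wells and 100% = reference inhibitor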
NSD2 inh: blocks human histone methyltransferase NSD2 | NSD2 peptide methylation, AlphaScreen, 120 min | inhibition, % at 12.5 µM | 310,000 tested, 0.54% active | AID 743445; in the data active = inhibition above about 50%
Casp6 inh: caspase-6 (human) enzyme inhibition. P55212. inhibition, % at 12.5 µM. 350,000 tested, 0.53% active. purified caspase-6, Z-VEID-R110 cleavage fluorescence;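 active = mean inhibition across replicates at least about 35%, with every replicate also reaching that limit, limit read from the data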;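 also: 0% = median of neutral control wells and 100% = no fluorescence left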
Target sequence (P55212 24-179 limits assumed): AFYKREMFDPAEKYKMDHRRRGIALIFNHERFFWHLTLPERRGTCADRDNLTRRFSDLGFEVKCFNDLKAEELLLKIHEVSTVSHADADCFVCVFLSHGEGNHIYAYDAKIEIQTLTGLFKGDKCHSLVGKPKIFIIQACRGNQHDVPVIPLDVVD
Target sequence (P55212 194-293 limits assumed): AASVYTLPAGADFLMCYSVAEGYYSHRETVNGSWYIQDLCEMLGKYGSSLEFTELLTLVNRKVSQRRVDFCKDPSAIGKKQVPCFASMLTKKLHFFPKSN
TDP2 inh: TDP2 (human) inhibition, absorbance primary screen; O95551; recombinant TDP2, T5PNP hydrolysis, p-nitrophenol absorbance 415 nm; inhibition, % at 12.8 µM; 370,000 tested, 0.34% active;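 active = inhibition above the mean of all tested compounds plus 3 SD, set per campaign, cut at about 25% in these data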;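 also: 0% = DMSO with enzyme and 100% = buffer with substrate but no TDP2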
Target sequence (O95551 whole entry, looked up): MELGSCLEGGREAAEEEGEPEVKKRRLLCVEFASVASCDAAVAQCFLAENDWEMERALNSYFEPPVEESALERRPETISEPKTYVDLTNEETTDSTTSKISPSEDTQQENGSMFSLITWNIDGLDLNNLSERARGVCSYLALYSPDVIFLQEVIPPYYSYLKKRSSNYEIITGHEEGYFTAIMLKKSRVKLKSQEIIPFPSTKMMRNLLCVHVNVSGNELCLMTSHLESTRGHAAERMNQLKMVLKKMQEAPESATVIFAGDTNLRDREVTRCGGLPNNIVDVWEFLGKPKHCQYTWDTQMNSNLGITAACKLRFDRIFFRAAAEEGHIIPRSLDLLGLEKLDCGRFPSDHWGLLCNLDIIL
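Test system: human TDP2 enzyme; Input: 120 nM TDP2 per well; Buffer or medium: Mg2+-containing Tris-HCl buffer, pH 7.5; Reagent: 5 mM T5PNP; Dosing: 12.8 µM single point, 1% DMSO; Incubation: reaction 2 h, 37 °C; Detection: p-Nitrophenol epi absorbance; Read-out: % inhibition relative to enzyme-containing and enzyme-free wells; Replicates: single well per compound.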
MBD2 DNA inh: inhibitors of human MBD2 binding to methylated oligonucleotide; Q9UBB5; TR-FRET; inhibition, % at 4.4 µM; AID 686964; 370,000 tested, 0.31% active; in the data active = inhibition above about 13%
Active calls of the source: *; nt = not tested or not shown; ! = repeats disagree.

SMILES	LEDGF integ inh	UHRF1 MBD2 ctr	NSD2 inh	Casp6 inh	TDP2 inh	MBD2 DNA inh
CC(=O)[C@@H]1[C@@H]2C(=O)N(Cc3ccccc3)C(=O)[C@@H]2C2c3ccccc3C=CN21 (some centres undefined)	1	-10	nt	61*	10	-7
C[C@H]1CN([C@@H](C)CO)S(=O)(=O)c2ccc(C#Cc3ccccc3)cc2O[C@@H]1CN(C)S(=O)(=O)c1cn(C)cn1	nt	nt	nt	0	nt	nt
COc1cccc(S(=O)(=O)N2C[C@@H]3N[C@H](C2)C3c2ccc(-c3ccccc3C)cc2)c1 (some centres undefined)	nt	nt	nt	37*!	nt	nt
Cc1[nH][nH]c(=O)c1C(c1ccc(Br)cc1)c1c(C)[nH][nH]c1=O	-2	-8	6	5	-4	-8
O=C(Cc1cccs1)N(Cc1ccco1)C1(C(=O)NC2CCCCC2)CCCCC1	0	-2	0	nt	14	-6
COc1ccc(C(C)(O)c2nc(-c3ccc4ccccc4c3)cs2)cc1 (centres undefined)	4	34*	-3	-3	-3	-7
COc1ccc(-c2cn(CC[C@@H]3CC[C@H](NC(=O)NC(C)C)[C@@H](CO)O3)nn2)cc1	nt	nt	nt	2	nt	nt
CCOC(=O)c1c(C)oc2c1c(C=NC1CCS(=O)(=O)C1)c(O)c1ccccc12 (centres undefined)	8	5	88*	nt	11	-2
Cc1ccc(Cc2c(-c3cccc(Br)c3)nc3ccc(C)cn23)cc1	3	20	nt	-3	-2	9
COC(=O)CC1NCCc2cc(OC)c(OC)cc21 (centres undefined)	-1	33*	-3	0	-15	0
O=C1C2C3C=CC(C3)C2C(=O)N1Cc1ccccc1 (centres undefined)	-3	1	0	nt	-6	-1
CC(C)=CCOc1ccc2c(C)c(CC(=O)N3C[C@H]4C[C@@H](C3)c3cccc(=O)n3C4)c(=O)oc2c1C	3	35*	nt	-1	2	0
O=C1CCC/C=C\C[C@@H](CC(=O)N(CCO)Cc2ccccc2)C(=O)N[C@H](c2ccccc2)CO1	2	22*	nt	-3	8	5
CN(C)S(=O)(=O)c1cccc(NC(=S)Nc2cccc3cnccc23)c1	7	2	nt	2	28*	-3
CCCC#Cc1ccc2c(c1)O[C@@H](CN(C)Cc1ccccn1)[C@H](C)CN([C@H](C)CO)S2(=O)=O	nt	nt	nt	-7	nt	nt
CO[C@H]1CN(C)C(=O)c2cc(NC(C)=O)ccc2OC[C@@H](C)N(S(=O)(=O)c2cn(C)cn2)C[C@@H]1C	nt	nt	nt	0	nt	nt
COC(=O)[C@@H]1[C@@H](CO)[C@@H]2Cn3c(ccc(C4=CCCCC4)c3=O)[C@@H]2N1Cc1cccnc1	nt	nt	nt	0	nt	nt
C[C@@H]1CCCCO[C@H](CN(C)Cc2ccncc2)[C@H](C)CN([C@@H](C)CO)C(=O)c2cc(NS(C)(=O)=O)ccc2O1	nt	nt	nt	-4	nt	nt
Cc1ccc(S(=O)(=O)NC2=NCN(CCOC(=O)c3ccccc3)CN2)cc1	-2	2	-3	-3	-7	-1
COc1ccc(C(=O)CSc2nnc(-c3ccco3)n2C)cc1	1	4	2	3	-7	-8
COCC(=O)N1CC2(C1)[C@H](c1ccc(-c3ccc(F)cc3)cc1)[C@@H](CO)N2C(C)=O	nt	nt	nt	-2	nt	nt
CCC(=O)N1[C@@H]2c3ccc(C4=CCCC4)c(=O)n3C[C@@H]2[C@@H](CO)[C@@H]1C(=O)NC1CCC1	nt	nt	nt	0	nt	nt
COc1ccc(NS(=O)(=O)c2cccc(C(=O)NCC3(N4CCCCC4)CCCCC3)c2)cc1	3	25*	1	5	1	3
O=C1CN(C(=O)CNCc2ccc(Cl)cc2)c2ccccc2N1	-1	62*	-2	1	5	2
O=C(Nc1ccc2nsnc2c1)N1CCCCC1	2	-3	-6	nt	5	-6
SMILES	LEDGF integ inh	UHRF1 MBD2 ctr	NSD2 inh	Casp6 inh	TDP2 inh	MBD2 DNA inh
Cc1ccc(S(=O)(=O)Nc2ccc3c(c2)C(=O)N([C@@H](C)CO)C[C@@H](C)[C@@H](CN(C)C)O3)cc1	nt	nt	nt	-2	nt	nt
Cc1cc(C2(O)C(=O)Nc3ccccc32)ccc1F (centres undefined)	0	5	4	36*	9	3
O=C(O)C1Oc2cc3ccccc3cc2O1	0	1	20	55*	3	4
Cc1ccc(Cc2c(-c3ccco3)nc3ccc(C)cn23)cc1	5	24*	nt	15	-11	4
O=C1C2C3C=CC(CC3)C2C(=O)N1c1nccs1 (centres undefined)	0	21*	27	67*	-5	6
CN1OC[C@@H]2CN(C(=O)CCc3ccccc3)[C@H](c3ccccc3Br)C[C@@H]21	4	77*	nt	-1	0	-4
COc1ccc(Cl)cc1NC(=O)c1ccc2c(SCC(=O)O)c3c(nc2c1)CCCC3	-1	-1	nt	37*	13	-3
Cc1cc(C(=O)OCC(=O)Nc2cccc(S(N)(=O)=O)c2)c2ccccc2n1	2	23*	-1	1	9	-2
COC(=O)c1cccc(NC(=O)c2cc3ccccc3o2)c1	-5	6	-2	0	-12	6
CCCNC(=O)N1CC2(CCN(C(=O)CN(C)C)CC2)c2c(n(C)c3cc(OC)ccc23)[C@H]1CO	nt	nt	nt	-2	nt	nt
O=C(Nc1ccc2c(c1)[C@@H]1C[C@@H](CC(=O)N3CCc4ccccc4C3)O[C@@H](CO)[C@@H]1O2)C1CCOCC1	nt	nt	nt	-6	nt	nt
C[C@@H]1CN([C@@H](C)CO)C(=O)c2cccc(NS(=O)(=O)c3ccc(Cl)cc3)c2O[C@@H]1CN(C)Cc1ccc(C(F)(F)F)cc1	nt	nt	nt	2	nt	nt
Cc1cc(C(=O)N/N=C/c2cc(Br)c(Br)o2)n[nH]1	4	-1	16	54*	10	-3
O=C(Cn1nc(C(F)(F)F)cc1C1CC1)NCc1ccccc1F	5	21*	-2	-5	5	-3
CN(C)c1cc(N/N=C/c2ccccc2C(F)(F)F)nc(N(C)C)n1	2	-6	5	-1	22	1
COc1ccc(S(=O)(=O)n2ccnc2)c2cccnc12	1	22*	-1	nt	-7	-3
CC(C)NC(=S)Nc1ccc2cn[nH]c2c1	1	23*	-1	nt	-8	8
NCCc1c(-c2ccccc2)n(-c2ccccc2)c2ccccc12	-2	1	60*	-3	0	4
COCc1cc(=O)n2[nH]c(-c3ccsc3-n3c(C)ccc3C)cc2n1	81*	72*	1	nt	5	36*
O=C(C[C@H]1C[C@@H]2c3cc(NC(=O)C4CCOCC4)ccc3O[C@@H]2[C@H](CO)O1)NCc1ccccn1	nt	nt	nt	0	nt	nt
